Data taken from ChEMBL document CHEMBL3351450 (Bioorg Med Chem, 2014).

Experiments:
[1] = test system: Liver; test: Intrinsic clearance in human liver S9 fraction; type: ADME, subcellular
[2] = Metabolic stability in human liver S9 fraction assessed as compound remaining at 1 uM after 15 mins by LC-MS/MS analysis; type: ADME, subcellular; settings: read-out: Stability
[3] = Metabolic stability in human liver S9 fraction assessed as compound remaining at 1 uM after 5 mins by LC-MS/MS analysis; type: ADME, subcellular; settings: read-out: Stability
[4] = Cmax in Sprague-Dawley rat at 30 mg/kg, po; type: ADME, organism-based; set-up: dose 30 mg/kg, route oral; settings: in vivo
Summary of the method: (§1)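 Male SD rats, 3 per route. Oral dose given by gavage as a suspension in 0.5% Tween 80 (w/v). IV dose given via the femoral vein in DMSO/PEG-400/saline (5:65:30). Tail-vein blood drawn over 24 h and centrifuged to plasma. Parent and metabolite measured by LC–MS/MS.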

[5] = AUC (0 to infinity) in Sprague-Dawley rat at 30 mg/kg, po; type: ADME, organism-based; set-up: time infinity, dose 30 mg/kg, route oral; settings: plasma; summary of the method: as §1
[6] = Tmax in Sprague-Dawley rat at 3 mg/kg, iv; type: ADME, organism-based; set-up: dose 3 mg/kg, route intravenous; settings: in vivo
Summary of the method: (§2)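 Male SD rats, three per route. Oral gavage of a suspension in 0.5% Tween 80 (30 mg/kg). IV via femoral vein in DMSO/PEG-400/saline 5:65:30 (3 mg/kg). Tail-vein blood sampled over 24 h. Plasma stored at -20 °C and analysed by LC–MS/MS for parent and metabolite. Values reported as mean ± SD of three rats.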

[7] = Cmax in Sprague-Dawley rat at 3 mg/kg, iv; type: ADME, organism-based; set-up: dose 3 mg/kg, route intravenous; settings: in vivo; summary of the method: as §1
[8] = Half life in Sprague-Dawley rat at 3 mg/kg, iv; type: ADME, organism-based; set-up: dose 3 mg/kg, route intravenous; settings: in vivo; summary of the method: as §1
[9] = Half life in Sprague-Dawley rat at 30 mg/kg, po; type: ADME, organism-based; set-up: dose 30 mg/kg, route oral; settings: in vivo; summary of the method: as §1
[10] = AUC (0 to infinity) in Sprague-Dawley rat at 3 mg/kg, iv; type: ADME, organism-based; set-up: dose 3 mg/kg, route intravenous, time infinity; settings: plasma; summary of the method: as §1
[11] = Tmax in Sprague-Dawley rat at 30 mg/kg, po; type: ADME, organism-based; set-up: dose 30 mg/kg, route oral; settings: in vivo; summary of the method: as §2
[12] = Oral bioavailability in Sprague-Dawley rat at 30 mg/kg; type: ADME, organism-based; settings: in vivo; summary of the method: as §2

CLint [1]	remaining at 0.25 h, 1 µM [2]	remaining at 5 min, 1 µM [3]	Compound	also measured
81.8 µL/min/mg	50.3%	81.5%	Fc1ccc(-c2n[nH]c(CCCc3ccccc3)c2-c2ccncc2)cc1	
40.6 µL/min/mg	86.2%	90.4%	O=C(Cc1ccccc1)Nc1[nH]nc(-c2ccc(F)cc2)c1-c1ccncc1	
68.1 µL/min/mg	65%	84.4%	Cn1nc(NC(=O)Cc2ccccc2)c(-c2ccncc2)c1-c1ccc(F)cc1	
31.6 µL/min/mg	82.5%	92.4%	CC(=O)Nc1onc(-c2ccc(F)cc2)c1-c1ccncc1	
	10.9%	39.6%	O=C(Nc1onc(-c2ccc(F)cc2)c1-c1ccncc1)c1ccccc1	
91 µL/min/mg	64.3%	79.7%	O=C(Cc1ccccc1)Nc1onc(-c2ccc(F)cc2)c1-c1ccncc1	
455 µL/min/mg	27.9%	32.1%	O=C(CCc1ccccc1)Nc1onc(-c2ccc(F)cc2)c1-c1ccncc1	
272 µL/min/mg	28.5%	50.7%	O=C(CCCc1ccccc1)Nc1onc(-c2ccc(F)cc2)c1-c1ccncc1	
			Nc1onc(-c2ccc(F)cc2)c1-c1ccncn1	Cmax [4]: 136 ng/mL; AUC(0-inf) [5]: 760 ng·h/mL; Tmax [6]: 30 min; Cmax [7]: 744 ng/mL; half-life [8]: 25.7 min; half-life [9]: 58.8 min; AUC(0-inf) [10]: 924 ng·h/mL; Tmax [11]: 200 min
		5.6%	O=C(Cc1ccccc1)Nc1onc(-c2ccc(F)cc2)c1-c1ccncn1	
		10%	O=C(Cc1ccccc1F)Nc1onc(-c2ccc(F)cc2)c1-c1ccncn1	
		5.8%	O=C(Cc1ccccc1Cl)Nc1onc(-c2ccc(F)cc2)c1-c1ccncn1	
		16.1%	O=C(Cc1c(F)cccc1Cl)Nc1onc(-c2ccc(F)cc2)c1-c1ccncn1	Cmax [4]: 0.88 ng/mL; AUC(0-inf) [5]: 23.7 ng·h/mL; Tmax [6]: 4.8 min; Cmax [7]: 363 ng/mL; half-life [8]: 28.4 min; bioavailability [12]: < 1%; half-life [9]: 1120 min; AUC(0-inf) [10]: 505 ng·h/mL; Tmax [11]: 200 min
		53.9%	Cc1ccc(C)c(CC(=O)Nc2onc(-c3ccc(F)cc3)c2-c2ccncn2)c1	
		96.6%	O=C(Cc1ccccc1Cl)Nc1onc(-c2ccc(Cl)cc2)c1-c1ccncn1	
		20.4%	O=C(Cc1ccccc1Cl)Nc1onc(-c2ccc(F)cc2F)c1-c1ccncn1	
		21.2%	Cc1cccc(-c2noc(NC(=O)Cc3ccccc3Cl)c2-c2ccncn2)c1	
		52.6%	Cc1cc(-c2noc(NC(=O)Cc3ccccc3C)c2-c2ccncn2)ccc1F	
